Bioassay records as filed in PubChem.
A selection: hits, their analogues and other compounds. The true share with any hit is near 1.4%.
DDE Tn6 FP inh: disrupts Tn6 cyclic peptide binding to fibrin D-Dimer-E complex; Fibrin DD(E) TRITC-Tn6 fluorescence polarization displacement; inhibition, % at 8.3 µM; 370,000 tested, 0.21% active; AID 720509;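 active = inhibition above a per-campaign cutoff: mean of compounds within control limits plus 3 SD, cut at about 15% in these data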;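 also: 0% = median of all compound wells on the plate and 100% = blocking peptide control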
Target sequence (P02675 whole entry, looked up): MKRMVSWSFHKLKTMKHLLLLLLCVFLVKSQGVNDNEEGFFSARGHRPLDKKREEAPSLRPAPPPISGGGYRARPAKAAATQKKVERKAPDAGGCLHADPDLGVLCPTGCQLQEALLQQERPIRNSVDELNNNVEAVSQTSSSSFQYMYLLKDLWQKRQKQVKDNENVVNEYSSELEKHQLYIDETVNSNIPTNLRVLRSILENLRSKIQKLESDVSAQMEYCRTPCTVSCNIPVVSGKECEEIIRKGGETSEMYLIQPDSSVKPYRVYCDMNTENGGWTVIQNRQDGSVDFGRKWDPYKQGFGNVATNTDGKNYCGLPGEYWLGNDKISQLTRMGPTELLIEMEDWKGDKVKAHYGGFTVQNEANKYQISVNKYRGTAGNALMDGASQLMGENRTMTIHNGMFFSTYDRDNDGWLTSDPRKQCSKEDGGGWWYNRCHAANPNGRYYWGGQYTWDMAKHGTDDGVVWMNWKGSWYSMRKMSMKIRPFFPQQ
CAL PDZ FP-1: inhibitors of human CAL PDZ peptide binding. Q9HD26. purified CAL PDZ, TMR-peptide fluorescence polarization, 1 h. inhibition, % at 20 µM. 330,000 tested, 0.02% active. AID 504414;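 active = highest replicate inhibition of at least 40%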;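 also: plate controls were DMSO neutral control wells for no effect and unlabeled competitor peptide control wells for full effect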
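material = purified tagged CAL PDZ domain construct (CerCALP) | compound dosing = 20 µM, one dose | times = 1 h at RT | measured by = fluorescence polarization from S- and P-plane intensities, G-factor corrected | read-out = inhibition from polarization loss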
CAL PDZ FP-2: blocks peptide binding to the human CAL PDZ domain | AID 602252 | purified CAL PDZ, TMR-peptide fluorescence polarization, 1 h | 300,000 tested, 0.92% active | Q9HD26 | inhibition, % at 24.9 µM;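 active = mean inhibition of at least 30% with at least half of replicates also reaching 30%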;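 also: 0% = DMSO neutral control and 100% = excess unlabeled competitor peptide PRC23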
Tn7 DDE FP: inhibitors of Tn7 peptide binding to human fibrin DD(E). P02675. FP displacement of FITC-Tn7 peptide from fibrin DD(E); 0% = median of compound wells per plate. inhibition, % at 8.3 µM. 370,000 tested, 0.13% active. AID 720508;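 active = inhibition above the mean of compounds falling within the control limits plus 3 SD of them, cut at about 14% in these data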;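 also: 0% = plate median of compound wells and 100% = 10 µM Aha-Tn7 peptide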
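system = human fibrin DD(E) protein | quantity = DD(E) 2 µM final | medium = Tris/NaCl/CaCl2 buffer, pH 7.8 | also added = labelled Tn7 tracer, 0.1 µM | compound dosing = single point at 8.3 µM | timing = compound with protein 10 min, then 3 h after probe, room temperature | signal = FP measurement | benchmarks = Aha-Tn7 high control | repeats = one replicate per compound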
Arrestin-AP2 inh: blocks beta-arrestin peptide binding to AP2 adaptin; FITC-arrestin peptide / GST-AP2 beads, flow cytometry; AP2 beta2 appendage carries R879A mutation; inhibition, % at 10 µM; 340,000 tested, 0.31% active; AID 504490;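 active = inhibition above a set limit, near 3 SD of compounds lacking own fluorescence, cut at about 54% in these data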;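 also: plate controls were DMSO wells for no effect and 5 µM unlabelled arrestin peptide for full effect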
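System: GST-AP2 R879A glutathione beads. Medium: PBS with 0.05% Tween 20 and 0.1% BSA. Also added: FITC-arrestin peptide, 50 nM. Incubation: 12 min plus 1 h, RT. Measured by: high-throughput flow cytometry of beads, ex 488, em 535 nm. Evaluation: percent drop in bead-associated FITC signal.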
Numbers without * were called inactive; / = no result shown.

SMILES | DDE Tn6 FP inh | CAL PDZ FP-1 | CAL PDZ FP-2 | Tn7 DDE FP | Arrestin-AP2 inh
N#CCC[C@H]1CC[C@]2(CCCN(C(=O)c3ccc4ccccc4n3)C2)O1 | 1.6 | / | / | 0.7 | /
Cc1cc([N+](=O)[O-])nn1CC(=O)N(C)C1CCCCC1 | 5.2 | -1.1 | 54.3* | -2.4 | -8.6
COc1ccccc1NC(=O)CN1CCC(c2nc3ccc(C)cc3[nH]2)CC1 | -2.4 | -0.9 | 93.1* | 3.8 | -8.8
COC[C@@H]1CCCN1c1ccc2c(c1)O[C@H]1CCN(C1)S2(=O)=O | 6.9 | / | / | -12.9 | /
O=C(CN(C1CC1)S(=O)(=O)c1ccc(S(=O)(=O)N2CCCCCC2)cc1)Nc1ccccc1 | 1.9 | 0.1 | -6.6 | -0.7 | -9.6
CC(COc1cc(F)cc(C#N)c1)CN1CCC(C(O)(c2ccccc2)c2ccccc2)CC1 (stereo not given) | -6.2 | / | / | -4.1 | /
COc1ccccc1OCCC(=O)OCC(=O)Nc1ccc(Br)cc1F | 4.7 | -1.3 | 54.1* | 8.3 | -2.4
O=C(Nc1cccc2ccccc12)/C(=C/c1ccc([N+](=O)[O-])cc1)NC(=O)c1ccccc1 | 0.4 | -1.3 | 68.0* | -0.7 | 6.0
O=C(Nc1ccc(Nc2ccccc2)cc1)c1cccc(F)c1 | -5.7 | 0.4 | 0.6 | -2.2 | 11.2
COC(=O)C12C=C3CC(c4ccc(C)s4)=C3C(=O)N1Cc1[nH]c3ccccc3c1C2 (stereo not given) | 1.5 | / | / | -8.7 | /
CCOc1cc(/C=N/n2c(C)nc3sc(C)c(C)c3c2=O)ccc1O | -4.1 | -0.3 | 72.0* | 0.8 | 8.6
Cc1cc(C(=O)N2CCCC(CCC(=O)N3CCN(c4ccccn4)CC3)C2)c(C)o1 (stereo not given) | 1.3 | 0.2 | 45.2* | 1.8 | 8.6
CCOC(=O)CC[C@@]1(C(=O)OCC)C[C@@H](CC(=O)N2CCSCC2)C(=O)N2CCCC=C21 | -9.2 | / | / | 3.4 | /
CCN(CC)c1ccc(C(=C2C=CC(=[N+](CC)CC)C=C2)c2ccc(N(CC)CC)cc2)cc1 | 83.8* | 12.0 | 12.1 | 2.7 | 90.2*
COc1ccc(Nc2nc(-c3cccs3)nc3ccccc23)c(OC)c1 | -7.2 | 0.5 | -1.0 | 3.9 | 9.3
COc1ccc(-n2c(SCC(=O)NCC3CCCO3)nnc2-c2ccncc2)cc1 (stereo not given) | -3.7 | / | / | -3.1 | /
CCC/C(O)=C1\C(=O)CC(C)(C)CC1=Nc1ccc(OC)cc1OC | 7.2 | 0.1 | 60.1* | 1.7 | 3.1
COc1cccc(C2(O)CCN(C(=O)C(C)C)CC2)c1 | -5.3 | -0.7 | 60.5* | 4.5 | -8.4
OC(c1ccccc1)(c1ccccc1)C1CCN(CCCNc2cccc(Br)c2)CC1 | 0.1 | / | / | 3.7 | /
CCOC(=O)[C@@H]1c2[nH]c3ccccc3c2C[C@@]2(C(=O)OC)C=CCN12 | -6.6 | / | / | 4.5 | /
CCOC(=O)[C@]12CCCC3=C1N(CCC3)C(=O)[C@@H](CC(=O)NCc1ccc(OC)c(OC)c1)C2 | 5.1 | / | / | 0.7 | /
COc1ccc(S[C@]2(C(=O)N3CCCC3)CC(=O)N(C(=O)C3CC3)[C@@H]2c2ccc(OC)cc2)cc1 | -11.4 | / | / | 1.3 | /
COc1ccccc1C(=O)NNC(=O)c1ccc(NC(=O)C(C)C)cc1 | -6.5 | -1.8 | 65.5* | -3.5 | 0.7
Cn1c(Oc2ccccc2NCc2cccc(Br)c2)cc(=O)n(C)c1=O | -4.6 | -0.7 | 79.1* | -3.9 | -7.2
Cc1cccc(C(=O)OC(C)C(=O)N2CCc3ccccc3C2)c1C (stereo not given) | -0.6 | -0.7 | 52.0* | 5.5 | -7.9
SMILES | DDE Tn6 FP inh | CAL PDZ FP-1 | CAL PDZ FP-2 | Tn7 DDE FP | Arrestin-AP2 inh
COCCCn1c(SC(C)C(=O)Nc2c(C)n(C)n(-c3ccccc3)c2=O)n[nH]c1=O (stereo not given) | -11.8 | -0.3 | 43.0* | -0.5 | -2.6
COc1ccc2[nH]c(=O)c(CN(C(=O)c3ccncc3)C(C)C)cc2c1 | -7.2 | -1.2 | 0.7 | -5.1 | -0.3
Cc1ccc(NC(=O)CN(C)C(=O)COc2cccc3ccc(C)nc23)cc1 | -3.8 | -0.3 | 70.7* | -0.6 | 2.7
NC(=O)C1CCCN(C(=O)CCCNC(=O)c2ccc(Cl)cc2)C1 (stereo not given) | 5.2 | -0.7 | 73.3* | 0.6 | 2.8
O=C(N[C@@H](Cc1c[nH]c2ccccc12)C(=O)O)C1CCN(S(=O)(=O)c2ccc(Cl)cc2)CC1 | 0.9 | -0.8 | 32.2* | -2.2 | 3.9
CN(C(=O)COC(=O)c1ccc(S(=O)(=O)N2CCOCC2)cc1)C1CCCCC1 | -0.7 | -0.3 | 2.2 | 2.1 | -4.8
CN1CCCN(S(=O)(=O)c2ccc3c(c2)n(C)c(=O)c(=O)n3C)CC1 | -1.7 | / | / | -2.1 | /
CCC(=O)Nc1ccc(-c2ccc(N3CCC(C)CC3)nn2)cc1 | / | -2.9 | -0.1 | / | -7.0
O=C(NC1CCCN(c2ccc(C(F)(F)F)cn2)C1)c1cc(Cl)ccc1F (stereo not given) | -1.0 | -0.4 | -7.6 | 3.4 | -4.0
COc1ccc(CNCC#Cc2ccc(C)cc2)c(OC)c1 | -0.8 | / | / | 0.1 | /
CCN1C(=O)[C@H]2[C@@H](c3ccc(C)cc3)N3C(=O)N(c4ccc(C)cc4)C(=O)[C@@]3(C)[C@H]2C1=O | 6.2 | -0.7 | -0.7 | -4.9 | -5.0
CC1CCCCN1C(=O)COc1ccc(F)cc1 (stereo not given) | -5.2 | -1.1 | 44.1* | -8.6 | 15.8
O=C(NC(=S)Nn1cnnc1)c1ccccc1Br | 0.2 | -0.1 | 52.9* | 3.1 | -15.7
COc1ccc(/C=C/C(=O)N2CCC(C(N)=O)CC2)cc1S(=O)(=O)N1CCOCC1 | -4.5 | -1.7 | -2.4 | -4.9 | -6.6
COc1ccc(S[C@]2(C(=O)N(C)C)CC(=O)N(C(=O)C3CC3)[C@@H]2c2ccc(OC)cc2)cc1 | 1.4 | / | / | 1.2 | /
CN(C)CCCn1c(=S)[nH]c2sc3c(c2c1=O)CCCC3 | -0.6 | -1.4 | 49.1* | -3.7 | 28.9
CC(=O)Nc1ccc(N2C(=O)CC(N3CCN(Cc4ccc5c(c4)OCO5)CC3)C2=O)cc1 (stereo not given) | -0.1 | -0.8 | -7.1 | 2.2 | 2.1
O=C1CN(O)C=C2N=c3ccccc3=C2N1c1ccc([N+](=O)[O-])cc1 | 0.7 | -1.5 | 76.6* | 3.8 | 4.8
CCN(CC)c1ccc2nc3c4ccccc4c(=O)cc-3oc2c1 | 105.1* | / | / | 5.3 | /
CCCc1cc(=O)oc2cc(C)cc(OCC(=O)NCc3cccnc3)c12 | -1.1 | -1.6 | 40.9* | -0.9 | -14.0
O=C(Cn1ncc(N2CCOCC2)c(Cl)c1=O)c1ccc(Cl)cc1 | 0.8 | 0.0 | 34.2* | -2.3 | 9.1
CO/N=C/C(c1ncc(C(F)(F)F)cc1Cl)S(=O)(=O)c1ccccc1 (stereo not given) | -5.5 | -3.0 | -1.8 | -9.7 | 10.2
Cn1c(=O)c([N+](=O)[O-])c(NCC2CCCO2)c2ccccc21 (stereo not given) | 7.4 | -0.6 | 72.6* | -1.8 | 10.1
CCCCNC(=O)C[C@@H]1C(=O)N2CCCC3=C2[C@@]1(C(=O)OCC)CCC3 | -0.2 | / | / | 1.6 | /
O=C(C[C@H]1C[C@H](C(=O)N2CCCCC2)[C@@]2(CCc3ccccc3)c3[nH]c4cc(-c5ccco5)ccc4c3CCN2C1=O)NCc1ccco1 | -3.6 | -0.3 | -7.9 | -4.0 | 0.6
